Converted amounts (≈) assume the structure as drawn. The source made the active and inactive calls. The calls are words filed in the database; no cut-off is given here.
Columns and labels:
Rattus norvegicus [1] = test: Cardiovascular effect in anaesthetized Wistar rat assessed as mean arterial pressure at 40 mg/kg, ip after 60 mins; type: functional, Artery; settings: route intraperitoneal
How it was run: (§1)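 Adult normotensive Wistar rats (250–300 g) under thiopental (60 mg/kg ip). Right carotid artery cannulated with a heparinised catheter (20 IU/mL in saline, flushed every 30 min) connected to a pressure transducer. Measurement began one hour after surgery. Compound given ip at 40 mg/kg in 0.5% methyl cellulose, with mean arterial pressure read at 0, 15, 30, 45 and 60 min.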

Rattus norvegicus [2] = test: Cardiovascular effect in anaesthetized Wistar rat assessed as mean arterial pressure at 40 mg/kg, ip after 45 mins; type: functional, Artery; settings: route intraperitoneal; how it was run: as §1
Rattus norvegicus [3] = test: Cardiovascular effect in anaesthetized Wistar rat assessed as mean arterial pressure at 40 mg/kg, ip after 15 mins; type: functional, Artery; settings: route intraperitoneal; how it was run: as §1
Rattus norvegicus [4] = test: Cardiovascular effect in anaesthetized Wistar rat assessed as mean arterial pressure at 40 mg/kg, ip after 30 mins; type: functional, Artery; settings: route intraperitoneal; how it was run: as §1
Rattus norvegicus [5] = test: Effect on heart rate in anesthetized Wistar rat assessed as number of beats per minutes at 40 mg/kg, ip after 45 mins by electrocardiography; type: functional; settings: route intraperitoneal
How it was run: (§2)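 Wistar rats (250–300 g) anaesthetised with thiopental 60 mg/kg ip, then given compound ip at 40 mg/kg in 0.5% aqueous methyl cellulose. ECG recorded by transducer, with heart rate (beats/min) and P–Q, QRS and Q–T intervals (ms) taken at 0, 15, 30, 45 and 60 min after dosing.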

Rattus norvegicus [6] = test: Effect on heart rate in anesthetized Wistar rat assessed as number of QRS complex at 40 mg/kg, ip after 45 mins by electrocardiography; type: functional; settings: route intraperitoneal; how it was run: as §2
Rattus norvegicus [7] = test: Effect on heart rate in anesthetized Wistar rat assessed as number of P-Q-intervals at 40 mg/kg, ip after 45 mins by electrocardiography; type: functional; settings: route intraperitoneal; how it was run: as §2
Rattus norvegicus [8] = test: Effect on heart rate in anesthetized Wistar rat assessed as number of Q-T-intervals at 40 mg/kg, ip after 60 mins by electrocardiography; type: functional; settings: route intraperitoneal; how it was run: as §2
Rattus norvegicus [9] = test: Effect on heart rate in anesthetized Wistar rat assessed as number of P-Q-intervals at 40 mg/kg, ip after 60 mins by electrocardiography; type: functional; settings: route intraperitoneal; how it was run: as §2
Rattus norvegicus [10] = test: Effect on heart rate in anesthetized Wistar rat assessed as number of beats per minutes at 40 mg/kg, ip after 60 mins by electrocardiography; type: functional; settings: route intraperitoneal; how it was run: as §2
Rattus norvegicus [11] = test: Effect on heart rate in anesthetized Wistar rat assessed as number of QRS complex at 40 mg/kg, ip after 30 mins by electrocardiography; type: functional; settings: route intraperitoneal; how it was run: as §2
Rattus norvegicus [12] = test: Effect on heart rate in anesthetized Wistar rat assessed as number of beats per minutes at 40 mg/kg, ip after 30 mins by electrocardiography; type: functional; settings: route intraperitoneal; how it was run: as §2
Rattus norvegicus [13] = test: Effect on heart rate in anesthetized Wistar rat assessed as number of Q-T-intervals at 40 mg/kg, ip after 30 mins by electrocardiography; type: functional; settings: route intraperitoneal; how it was run: as §2
Rattus norvegicus [14] = species on record: Rattus norvegicus; test: NO release in Wistar rat by Griess reagent assay in presence of L-cysteine relative to control
Rattus norvegicus [15] = test: Effect on heart rate in anesthetized Wistar rat assessed as number of QRS complex at 40 mg/kg, ip after 60 mins by electrocardiography; type: functional; settings: route intraperitoneal; how it was run: as §2
Rattus norvegicus [16] = test: Effect on heart rate in anesthetized Wistar rat assessed as number of P-Q-intervals at 40 mg/kg, ip after 15 mins by electrocardiography; type: functional; settings: route intraperitoneal; how it was run: as §2
Rattus norvegicus [17] = test: Effect on heart rate in anesthetized Wistar rat assessed as number of QRS complex at 40 mg/kg, ip after 15 mins by electrocardiography; type: functional; settings: route intraperitoneal; how it was run: as §2
Rattus norvegicus [18] = test: Effect on heart rate in anesthetized Wistar rat assessed as number of beats per minutes at 40 mg/kg, ip after 15 mins by electrocardiography; type: functional; settings: route intraperitoneal; how it was run: as §2
Rattus norvegicus [19] = test: Antiarrhythmic activity in anaesthetized Wistar rat assessed as decrease in BaCl2-induced cardiac rhythm disturbance at 40 mg/kg, ip 60 mins before arrhythmogen challenge; type: functional, organism-based; set-up: dose 40 mg/kg; settings: Heart
How it was run: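 Rats (thiopental 60 mg/kg ip anaesthesia) given test compound ip at 40 mg/kg, suspended in 0.5% aqueous methyl cellulose, 60 min before iv barium chloride (32 mg/kg) to evoke arrhythmia. Scored by reduction of rhythm disturbances (premature ventricular beats, ventricular tachycardia, fibrillation) and mortality.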

Rattus norvegicus [20] = test: Effect on heart rate in anesthetized Wistar rat assessed as number of Q-T-intervals at 40 mg/kg, ip after 15 mins by electrocardiography; type: functional; settings: route intraperitoneal; how it was run: as §2
Rattus norvegicus [21] = test: Effect on heart rate in anesthetized Wistar rat assessed as number of P-Q-intervals at 40 mg/kg, ip after 30 mins by electrocardiography; type: functional; settings: route intraperitoneal; how it was run: as §2
Rattus norvegicus [22] = test: Vasorelaxation activity […] assessed as inhibition of norepinephrine-induced contraction of aorta ring at 0.1 mg/ml; type: functional
How it was run: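 Isolated Wistar rat aorta rings in physiological salt solution at 37 °C, gassed 95% O2/5% CO2, isometric tension, 60 min equilibration. After contraction plateau, test compound (0.1 mg/mL) added cumulatively; EC50 (g/mL) derived from cumulative concentration–response curves against norepinephrine.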

Rattus norvegicus [23] = test: Effect on heart rate in anesthetized Wistar rat assessed as number of Q-T-intervals at 40 mg/kg, ip after 45 mins by electrocardiography; type: functional; settings: route intraperitoneal; how it was run: as §2

| Compound | Activity (Rattus norvegicus [1]) [mmHg] | Activity (Rattus norvegicus [2]) [mmHg] | Activity (Rattus norvegicus [3]) [mmHg] | Activity (Rattus norvegicus [4]) [mmHg] | Activity (Rattus norvegicus [5]) | Activity (Rattus norvegicus [6]) | Activity (Rattus norvegicus [7]) | Activity (Rattus norvegicus [8]) | Activity (Rattus norvegicus [9]) | Activity (Rattus norvegicus [10]) | Activity (Rattus norvegicus [11]) | Activity (Rattus norvegicus [12]) | Activity (Rattus norvegicus [13]) | % NO release (Rattus norvegicus [14]) [%] | Activity (Rattus norvegicus [15]) | Activity (Rattus norvegicus [16]) | Activity (Rattus norvegicus [17]) | Activity (Rattus norvegicus [18]) | Activity (Rattus norvegicus [20]) | Activity (Rattus norvegicus [21]) | other results |
| --- | --- | --- | --- | --- | --- | --- | --- | --- | --- | --- | --- | --- | --- | --- | --- | --- | --- | --- | --- | --- | --- |
| CC(C)NCC(O)COc1ccc(CC(N)=O)cc1 (stereo not drawn) [ATENOLOL] | 69.93 | 65.24 | 79.01 | 63.44 | – | – | – | – | – | – | – | – | – | – | – | – | – | – | – | – | – |
| O=C(CO[N+](=O)[O-])NNC(=O)c1ccc(NCC(O)CN2C(=O)/C(=C/c3ccccc3O)S/C2=N/c2ccccc2)cc1 (stereo not drawn) | 76.24 | 64.32 | 82.91 | 72.44 | 279.28 | 23.4 | 54.6 | 72.8 | 52.8 | 294.57 | 22.4 | 291.85 | 74.4 | 0.29 | 20.8 | 51.4 | 21.2 | 298.24 | 73.2 | 54.2 | Activity (Rattus norvegicus [19]): Active; EC50 (Rattus norvegicus [22]): 45.7 µg/mL (≈ 75.4 µM); Activity (Rattus norvegicus [23]): 75.4 |
| O=C(CO[N+](=O)[O-])NNC(=O)c1ccc(NCC(O)CN2C(=O)/C(=C/c3ccc(F)cc3)S/C2=N/c2ccccc2)cc1 (stereo not drawn) | 85.23 | 80.53 | 84.89 | 78.92 | 294.11 | 23.2 | 52.4 | 66.4 | 52.2 | 300.39 | 23.6 | 289.83 | 68.6 | 0.23 | 22 | 51.7 | 22.8 | 300.28 | 67.8 | 52.2 | EC50 (Rattus norvegicus [22]): 49 µg/mL (≈ 80.5 µM); Activity (Rattus norvegicus [23]): 68.2 |
| O=C(CO[N+](=O)[O-])NNC(=O)c1ccc(NCC(O)CN2C(=O)/C(=C/c3ccccc3)S/C2=N/c2ccccc2)cc1 (stereo not drawn) | 71.29 | 67.54 | 78.67 | 62.21 | 276.83 | 20.6 | 54.2 | 86.2 | 55.4 | 291.8 | 21.2 | 269.11 | 63.2 | 0.33 | 21.6 | 52.2 | 19.4 | 292.18 | 81.8 | 53.6 | Activity (Rattus norvegicus [19]): Active; EC50 (Rattus norvegicus [22]): 34.7 µg/mL (≈ 58.7 µM); Activity (Rattus norvegicus [23]): 84.6 |
| O=C(CO[N+](=O)[O-])NNC(=O)c1ccc(NCC(O)CN2C(=O)/C(=C/C=C/c3ccccc3)S/C2=N/c2ccccc2)cc1 (stereo not drawn) | 90.58 | 80.16 | 84.86 | 77.54 | 302.23 | 21.4 | 53.6 | 73.4 | 52.4 | 308.77 | 22.4 | 295.42 | 75.8 | 0.24 | 20.4 | 52.4 | 21 | 307.46 | 74.6 | 53.6 | EC50 (Rattus norvegicus [22]): 34.7 µg/mL (≈ 56.2 µM); Activity (Rattus norvegicus [23]): 74.8 |
| COc1cc(/C=C2\S/C(=N/c3ccccc3)N(CC(O)CNc3ccc(C(=O)NNC(=O)CO[N+](=O)[O-])cc3)C2=O)cc(OC)c1OC (stereo not drawn) | 81.25 | 62.69 | 82.81 | 73.93 | 277.12 | 23.2 | 57.6 | 83.8 | 54.8 | 291.2 | 22 | 293.35 | 80.8 | 0.32 | 22.8 | 55 | 21.2 | 301.97 | 79.6 | 56.2 | EC50 (Rattus norvegicus [22]): 60.3 µg/mL (≈ 88.5 µM); Activity (Rattus norvegicus [23]): 82.2 |
| Cc1ccc(/C=C2\S/C(=N/c3ccccc3)N(CC(O)CNc3ccc(C(=O)NNC(=O)CO[N+](=O)[O-])cc3)C2=O)cc1 (stereo not drawn) | 88.93 | 72.21 | 91.1 | 79.16 | 279.98 | 24 | 52 | 72.2 | 50.2 | 297.59 | 23.6 | 291.92 | 73.4 | 0.27 | 22.8 | 49.6 | 23.2 | 303.44 | 72.8 | 51.2 | EC50 (Rattus norvegicus [22]): 28.2 µg/mL (≈ 46.6 µM); Activity (Rattus norvegicus [23]): 74.8 |

Source: ChEMBL document CHEMBL1139305, “Design, synthesis and pharmacological screening of novel antihypertensive agents using hybrid approach” (Bioorg Med Chem, 2009)
